Source: PMC5330449 (ACS sustainable chemistry & engineering, 2015)
In brackets after ≈: the same amount, converted by molar mass. Read-outs that look alike come from different tables or passages of the source. Marks after values point to notes of the source that are not given here.

What was measured:
[1] = Thermogravimetric analysis; assay type: physicochemical; conditions: TGA onset, nitrogen atmosphere, 10 °C.min^-1
[2] = Water solubility from saturated aqueous solution, UV quantification; assay type: physicochemical; conditions: 25 °C, pure water; for solubility at 72 h: water, thermodynamic from solid
[3] = DPPH radical scavenging assay; conditions: for DPPH radical scavenging (antioxidant) activity, in words: 30, 90 and 120 minutes of exposure to DPPH; for DPPH scavenging IC50: tested up to 1 mg.mL^-1, IC50 impossible to determine
Summary of the method: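 DPPH (250 µL of 0.91 mmol/L in methanol) was combined with 20–80 µL of a test compound stock and made up to 4 mL with methanol. Samples stood in the dark at room temperature for 30, 90 and 120 min before absorbance was read at 517 nm. Controls were DPPH without compound and ascorbic acid as positive control. Activity = (A0−A1)/A0×100, and IC50 came from scavenging-versus-concentration fits, in triplicate.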

Raw 264.7 cells = assay: Cytotoxicity, resazurin metabolic conversion, Raw 264.7; assay type: cell-based, mouse; conditions: for EC50: read-out: EC50, 50% decrease in cell viability
Summary of the method: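 Mouse Raw 264.7 macrophages were kept in IMDM with 10% non-inactivated FBS and penicillin/streptomycin at 37 °C, 5% CO2. After 24 h attachment, cells received test compound at 1–5000 µM in full medium for 24 h. Resazurin (10% v/v) was added for the last 1 h, and resorufin absorbance was read at 570/600 nm relative to untreated cells. EC50 was fitted by non-linear least squares to a logistic model, from three independent experiments in triplicate.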

HaCaT cells = assay: Cytotoxicity, resazurin metabolic conversion, HaCaT; assay type: cell-based, human
Summary of the method: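 HaCaT keratinocytes were grown in high-glucose DMEM with 4 mM glutamine, 10% heat-inactivated FBS and penicillin/streptomycin at 37 °C under 5% CO2. After 24 h attachment in 96-well plates, cells were exposed for 24 h to test compound (1–5000 µM) in full medium. Resazurin (10% v/v) was present for the final 2 h. Absorbance was read at 570/600 nm and normalised to untreated cells. EC50 came from a logistic least-squares fit of three independent experiments run in triplicate.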

[4] = tested on: Raw 264.7 macrophages stimulated with LPS; assay: Inhibition of LPS-induced NO production in macrophages; assay type: cell-based, mouse; conditions: 100 μM and 50 μM, pre-treated 1 hour, LPS 1 μg.mL^-1
Vibrio fischeri = assay: Standard Microtox liquid-phase assay; assay type: cell-based, Vibrio fischeri (strain NRRL B-11177); conditions: for Ecotoxicity rank among the cholinium-based salts: EC50 in mmol.L^-1, Figure 2; for EC50, luminescence inhibition: 30 min of exposure, 15 °C, Passino's classification
Summary of the method: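 Vibrio fischeri NRRL B-11177 was tested by the standard 81.9% liquid-phase protocol at 15 °C. Aqueous dilutions (0–81.9 wt% of stock) were used, with stock concentration corrected for water content by Karl Fischer titration. Luminescence was read after 5, 15 and 30 min and compared with a blank. EC50 and 95% confidence intervals were fitted to a logistic equation by non-linear least squares.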

[5] = 25 °C; ref Queimada et al. 39; cited from earlier work
[6] = cited from earlier work
[7] = Raw 264.7, 24 hours of exposure
[8] = read-out: EC50, 50% decrease in cell viability, 24 hours of exposure
[9] = Homo sapiens, 24 h, read-out: EC50, 50% decrease in cell viability

For `COc1cc(C(=O)O)ccc1O` [vanillic acid, reference compound], the “Temperature of decomposition (Td)” value [1] was 233.7 ºC.
In the case of `C[N+](C)(C)CCO.C[N+](C)(C)CCO.O=c1oc2c(O)c([O-])cc3c(=O)oc4c(O)c([O-])cc1c4c23` [[Chol]2[Ell], di((2-hydroxyethyl)trimethylammonium) 3,8-dihydroxy-5,10-dioxo-5,10-dihydrochromeno[5,4,3-cde]chromene-2,7-bis(olate)], the “Temperature of decomposition (Td)” value [1] is reported as 265 ºC, the “Temperature of decomposition (Td)” value ([1]; listed as [Chol]2 [Ell]) is reported as 265.0 ºC and the “Water solubility ± std” value [2] is reported as 622.97 ± 36.98 mM. The “DPPH radical scavenging (antioxidant) activity, in words” value [3] was “highest antioxidant activity”, the “Cell viability at maximum concentration achieved” value (Raw 264.7 cells; 125 µM, Raw 264.7) was “not observed a decrease in the cell viability” and the “Cell viability at maximum concentration achieved” value (HaCaT cells; 125 µM) was “not observed a decrease in the cell viability”. The “Effect on LPS-induced NO production” value [4] was “significantly inhibit the LPS-induced NO increase”.
`O=C(O)/C=C/c1ccc(O)c(O)c1` [[Chol][Caf], (2-hydroxyethyl) trimethylammonium (E)-3-(3,4-dihydroxyphenyl)acrylate] gave an EC50 (Raw 264.7 cells; [7]) of 2340 µM and an EC50 (HaCaT cells; [8]) of 1790 µM.
For `COc1cc(C(=O)[O-])cc(OC)c1O.C[N+](C)(C)CCO` [[Chol][Syr], (2-hydroxyethyl) trimethylammonium 4-hydroxy-3,5-dimethoxybenzoate], the “Temperature of decomposition (Td)” value [1] was 178.9 ºC and the “Water solubility ± std” value [2] was 2793.71 ± 17.98 mM.
In the case of `O=C(O)c1cc(O)c(O)c(O)c1` [gallic acid, 3,4,5-trihydroxybenzoic acid, reference compound], the “Temperature of decomposition (Td)” value [1] is reported as 262.5 ºC, the solubility at 72 h [2] is reported as 71.3 ± 2.7 mM (≈ 12100 µg/mL) and the EC50 (Raw 264.7 cells; Mus musculus, RAW264.7, 24 h) is reported as 591 µM. The EC50 (HaCaT cells; [9]) was 267 µM and the “Effect on LPS-induced NO production” value [4] was “neither [Chol][Gal] nor gallic acid decrease the LPS-induced NO production”.
For `C[N+](C)(C)CCO.O=C([O-])/C=C/c1ccc(O)c(O)c1` [[Chol][Caf], (2-hydroxyethyl) trimethylammonium (E)-3-(3,4-dihydroxyphenyl)acrylate], the “Effect on LPS-induced NO production” value [4] was “significantly inhibit the LPS-induced NO increase”.
`O=C(O)/C=C/c1ccc(O)c(O)c1` [caffeic acid, reference compound] gave a solubility at 72 h [2] of 3.84 ± 0.04 mM (≈ 692 µg/mL), an EC50 (Raw 264.7 cells; Mus musculus, RAW264.7, 24 h) of 2000 µM and an EC50 (HaCaT cells; [9]) of 1800 µM.
In the case of `O=C(O)c1ccccc1O` [salicylic acid, reference compound], the “Temperature of decomposition (Td)” value [1] is reported as 183.9 ºC and the “DPPH scavenging IC50” value [3] is reported as > 1000 µg/mL.
In the case of `C[N+](C)(C)CCO.O=C([O-])c1ccccc1O` [[Chol][Sal], (2-hydroxyethyl) trimethylammonium 2-hydroxybenzoate, reference compound], the “Temperature of decomposition (Td)” value [1] is reported as 226.0 ºC, the “Water solubility ± std” value [2] is reported as “Completely miscible” and the “DPPH scavenging IC50” value [3] is reported as > 1000 µg/mL. For the same molecule, the “Ecotoxicity rank among the cholinium-based salts” value (Vibrio fischeri) was “most toxic”.
In the case of `C[N+](C)(C)CCO.O=C([O-])c1cc(O)c(O)c(O)c1` [[Chol][Gal], (2-hydroxyethyl) trimethylammonium 3,4,5-trihydroxybenzoate], the “Temperature of decomposition (Td)” value [1] is reported as 185.3 ºC, the “Water solubility ± std” value [2] is reported as 2402.27 ± 6.09 mM and the “EC50, luminescence inhibition” value (Vibrio fischeri) is reported as > 1000 µg/mL. For the same molecule, the “Ecotoxicity rank among the cholinium-based salts” value (Vibrio fischeri) was “less toxic” and the “Effect on LPS-induced NO production” value [4] was “neither [Chol][Gal] nor gallic acid decrease the LPS-induced NO production”.
For `O=c1oc2c(O)c(O)cc3c(=O)oc4c(O)c(O)cc1c4c23` [ellagic acid, reference compound], the “Temperature of decomposition (Td)” value [1] is listed as 472.6 ºC and the “Water solubility ± std” value [5] is listed as 1.26E-02 ± 3.31E-04 ^b mmol.L^-1.
Molecule `O=C(O)c1cc(O)c(O)c(O)c1` [[Chol][Gal], (2-hydroxyethyl) trimethylammonium 3,4,5-trihydroxybenzoate] has an EC50 (Raw 264.7 cells; [7]) of 836 µM and an EC50 (HaCaT cells; [8]) of 304 µM.
For `C[N+](C)(C)CCO.[Cl-]` [cholinium chloride, Cholinium chloride], the Decomposition temperature [6] is listed as “circa 305 ºC”.
In the case of `COc1cc(C(=O)[O-])ccc1O.C[N+](C)(C)CCO` [[Chol][Van], (2-hydroxyethyl) trimethylammonium 4-hydroxy-3-methoxybenzoate], the “Temperature of decomposition (Td)” value [1] is reported as 186.8 ºC, the “DPPH radical scavenging (antioxidant) activity, in words” value [3] is reported as “significantly higher DPPH radical scavenging activity than vanillic acid” and the “EC50, luminescence inhibition” value (Vibrio fischeri) is reported as > 1000 µg/mL.
